The subject of data set [1] is Adrenal gland. Briefly: Biodistribution in male Sprague-Dawley rat adrenal gland at 5 mg/kg, po administered as single dose measured after 1 hr. Type of data set: ADME, organism-based. Further details: dose 5 mg/kg, dosed compound name [14C]-apixaban, route oral. The settings on record: in vivo. The gist of the method: (§1)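 [¹⁴C]Apixaban given by oral gavage at 5 mg/kg (100 μCi/kg) in 0.5% Tween 80 in Labrafil (1.0 mg/mL dosing solution) to rats fasted overnight through 4 h post-dose. One rat per time point; carcass frozen in hexane/dry ice. Quantitative whole-body autoradiography used 40 µm sagittal sections and a phosphor imaging plate calibrated with [¹⁴C]glucose standards (0.001–6.5 μCi/g). Read-out in µg eq apixaban/g; LLOQ 0.037 μg eq/g.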

The test system of data set [2] is Adrenal gland. The data set can be described thus: Biodistribution in male Sprague-Dawley rat adrenal gland at 5 mg/kg, po administered as single dose measured after 0.5 hrs. It is filed as ADME, organism-based. Further details: dose 5 mg/kg, dosed compound name [14C]-apixaban, route oral. Particulars: in vivo. The gist of the method: as §1
The subject of a further data set is Pancreas. The data set can be described thus: Biodistribution in male Sprague-Dawley rat pancreas at 5 mg/kg, po administered as single dose measured after 8 hrs. It is filed as ADME, organism-based. The settings on record: in vivo. Further details: dose 5 mg/kg, dosed compound name [14C]-apixaban, route oral. The essentials: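 [14C]apixaban (1.0 mg/mL, 20 μCi/mL) in 0.5% Tween 80 in Labrafil, given by oral gavage at 100 μCi/kg to male rats (225-252 g) fasted overnight through 4 h post-dose. One rat per time point. Carcasses frozen in hexane/dry ice and cut into 40 µm sagittal sections. QWBA read on phosphor plates against [14C]glucose standards, reported as µg eq/g. LLOQ 0.037 µg eq/g.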

In data set [3] the test system is Adrenal gland. The data set can be described thus: Biodistribution in female Sprague-Dawley rat adrenal gland at 5 mg/kg, po administered as single dose measured after 24 hrs. Type of data set: ADME, organism-based. Particulars: in vivo. Further details: dose 5 mg/kg, dosed compound name [14C]-apixaban, route oral. The essentials:
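Quantitative whole-body autoradiography was run after a single 5 mg/kg (100 μCi/kg) oral gavage to fasted female or pregnant SD rats, one rat per time point. Carcasses were frozen in hexane/dry ice, and 40 µm sagittal sections were dried at −20°C for at least 48 h. Sections were exposed to a phosphor plate alongside [14C]glucose standards (0.001–6.5 µCi/g). Results are µg eq/g, with LLOQ 0.037 µg eq/g.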

The test system of data set [4] is Rattus norvegicus. The data set can be described thus: Biodistribution in female Sprague-Dawley rat brown fat at 5 mg/kg, po administered as single dose measured after 8 hrs. Type of data set: ADME, organism-based, Brown adipose tissue. Further details: dose 5 mg/kg, dosed compound name [14C]-apixaban, route oral. The settings on record: in vivo. The essentials: (§2)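 [14C]apixaban (20 μCi/mL in dosing solution) in 0.5% Tween 80 in Labrafil given by oral gavage to fasted female rats, 206-213 g, at 100 μCi/kg. One rat per time point was euthanized and snap-frozen. Sagittal 40 µm whole-body sections were read by QWBA phosphor imaging against [14C]glucose standards. Results are in µg eq apixaban/g, with LLOQ 0.037 μg eq/g.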

Data set [5] concerns Rattus norvegicus. The data set can be described thus: Biodistribution in male Sprague-Dawley rat salivary gland at 5 mg/kg, po administered as single dose measured after 24 hrs. It is filed as ADME, organism-based. Further details: dose 5 mg/kg, dosed compound name [14C]-apixaban, route oral. The settings on record: in vivo.
In data set [6] the test system is Blood. The data set can be described thus: Biodistribution in male Sprague-Dawley rat blood at 5 mg/kg, po administered as single dose measured after 72 hrs. Type of data set: ADME, organism-based. Further details: dose 5 mg/kg, dosed compound name [14C]-apixaban, route oral. The settings on record: in vivo. The essentials:
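Fasted male SD rats (225-252 g) each received one oral gavage dose of [14C]apixaban, 5 mg/kg (100 μCi/kg), in 0.5% Tween 80/Labrafil vehicle. One rat was killed per time point, from 0.5 to 168 h. Frozen carcasses were cut into 40 µm sagittal whole-body sections and read by QWBA phosphor imaging against [14C]glucose calibrants. Results are in µg apixaban eq/g; BLQ <0.037 µg eq/g.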

Data set [7] relates to Rattus norvegicus. Briefly: Biodistribution in fetal liver of pregnant Sprague-Dawley rat at 5 mg/kg, po administered as single dose measured after 8 hrs. Particulars: in vivo. Further details: dose 5 mg/kg, dosed compound name [14C]-apixaban, route oral. It is filed as ADME, organism-based. The gist of the method: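 Pregnant SD rats received a single oral gavage of [14C]apixaban at 5 mg/kg (100 μCi/kg; 1.0 mg/mL, 20 μCi/mL in 0.5% Tween 80/Labrafil) after fasting, one dam per time point. Frozen carcasses were cut into 40 µm sagittal sections and read by phosphor-imaging QWBA against [14C]glucose standards. Fetal tissue radioactivity is reported as µg eq/g, with LLOQ 0.037 µg eq/g.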

The next data set relates to Heart. Briefly: Biodistribution in female Sprague-Dawley rat heart at 5 mg/kg, po administered as single dose measured after 0.5 hrs. It is filed as ADME, organism-based. Further details: dose 5 mg/kg, dosed compound name [14C]-apixaban, route oral. Particulars: in vivo. The essentials: as §1
Data set [8] has as its system Rattus norvegicus. The data set can be described thus: Biodistribution in female Sprague-Dawley rat brown fat at 5 mg/kg, po administered as single dose measured after 0.5 hrs. Type of data set: ADME, organism-based, Brown adipose tissue. Further details: dose 5 mg/kg, dosed compound name [14C]-apixaban, route oral. The settings on record: in vivo. The essentials:
as §2

The test system of data set [9] is Blood. Briefly: AUC (0 to infinity) in female Sprague-Dawley rat blood at 5 mg/kg, po administered as single dose. Type of data set: ADME, organism-based. Further details: time infinity, dose 5 mg/kg, dosed compound name [14C]-apixaban, route oral. Particulars: in vivo.
A short description of data set [10]: Drug level in lactating Sprague-Dawley rat milk at 5 mg/kg, po administered as single dose after 1 hr. It is filed as ADME, organism-based. Further details: dose 5 mg/kg, dosed compound name [14C]-apixaban, route oral. Particulars: in vivo.
The nature of data set [11]: Drug level in lactating Sprague-Dawley rat milk at 5 mg/kg, po administered as single dose after 12 hrs. Type of data set: ADME, organism-based. Further details: dose 5 mg/kg, dosed compound name [14C]-apixaban, route oral. The settings on record: in vivo.
The next data set deals with Spleen. Briefly: Biodistribution in pregnant Sprague-Dawley rat spleen at 5 mg/kg, po administered as single dose measured after 48 hrs. Type of data set: ADME, organism-based. Further details: dose 5 mg/kg, dosed compound name [14C]-apixaban, route oral. Particulars: in vivo. The essentials: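 Pregnant SD rats (270-319 g) were fasted overnight and given one oral gavage of 5 mg/kg (100 μCi/kg) in 0.5% Tween 80 in Labrafil. One rat was euthanized per time point (0.5, 1, 4, 8, 24, 48 h) and the carcass frozen. 40 µm sagittal sections were phosphor-imaged against [14C]glucose standards and results reported as µg eq/g; LLOQ 0.037 µg eq/g.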

The test system of data set [12] is Adrenal gland. The data set can be described thus: Biodistribution in female Sprague-Dawley rat adrenal gland at 5 mg/kg, po administered as single dose measured after 4 hrs. Type of data set: ADME, organism-based. Further details: dose 5 mg/kg, dosed compound name [14C]-apixaban, route oral. The settings on record: in vivo. The gist of the method: as §1
The subject of another data set is Liver. Briefly: Biodistribution in pregnant Sprague-Dawley rat liver at 5 mg/kg, po administered as single dose measured after 4 hrs. Type of data set: ADME, organism-based. Further details: dose 5 mg/kg, dosed compound name [14C]-apixaban, route oral. The settings on record: in vivo. The essentials: (§3)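 Fasted pregnant SD rats (n=6, 270-319 g) each received one oral gavage dose of [14C]apixaban, 5 mg/kg (100 μCi/kg), in 0.5% Tween 80/Labrafil. One rat was killed at each of 0.5, 1, 4, 8, 24 and 48 h. Carcasses were frozen in hexane/dry ice, cut into 40 µm sagittal sections, exposed to phosphor plates and quantified against [14C]glucose standards as µg eq/g. LLOQ was 0.037 µg eq/g.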

The test system of the next data set is Brain. Briefly: Biodistribution in female Sprague-Dawley rat brain at 5 mg/kg, po administered as single dose measured after 1 hr. Type of data set: ADME, organism-based. Further details: dose 5 mg/kg, dosed compound name [14C]-apixaban, route oral. The settings on record: in vivo. The gist of the method: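 [14C]Apixaban (1.0 mg/mL, 20 μCi/mL in 0.5% Tween 80 in Labrafil) given as a single oral gavage of 5 mg/kg (100 μCi/kg) to fasted female SD rats, one rat per time point. Carcasses were frozen in hexane/dry ice and cut into 40 µm sagittal sections for QWBA against [14C]glucose standards. Brain radioactivity is reported as µg eq/g, with LLOQ 0.037 µg eq/g.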

Data set [13] concerns Blood. Briefly: Biodistribution in pregnant Sprague-Dawley rat blood at 5 mg/kg, po administered as single dose measured after 24 hrs. It is filed as ADME, organism-based. Further details: dose 5 mg/kg, dosed compound name [14C]-apixaban, route oral. The settings on record: in vivo. The gist of the method:
as §3

In data set [14] the test system is Rattus norvegicus. The data set can be described thus: Biodistribution in fetal kidney of pregnant Sprague-Dawley rat at 5 mg/kg, po administered as single dose measured after 1 hr. It is filed as ADME, organism-based. Further details: dose 5 mg/kg, dosed compound name [14C]-apixaban, route oral. Particulars: in vivo. The essentials: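 Pregnant rats, 270-319 g and fasted overnight, received [14C]apixaban by oral gavage at 100 μCi/kg in 0.5% Tween 80/Labrafil. One dam per time point was euthanized and frozen in hexane/dry ice. Fetal tissue radioactivity was measured by QWBA on 40 µm sagittal sections calibrated with [14C]glucose standards. Values are in µg eq/g, with LLOQ 0.037 μg eq/g.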

A short description of data set [15]: Drug excretion in Sprague-Dawley rat urine assessed as apixaban level at 30 mg/kg, po by HPLC method. The settings on record: read-out: Compound recovery.

Consider `COc1ccc(-n2nc(C(N)=O)c3c2C(=O)N(c2ccc(N4CCCC[14C]4=O)cc2)CC3)cc1`, for which the Radiolabel recovery is 1.2 ugequiv/g in the data set on Adrenal gland [1]; 0.59 ugequiv/g with Adrenal gland [2]; 0.12 ugequiv/g with Pancreas; “Not detected assumed BLQ” in the data set on Adrenal gland [3]; 0.17 ugequiv/g in the data set with Rattus norvegicus [4]; under 0.037 ugequiv/g with Rattus norvegicus [5]. The Radiolabel recovery result in the data set with Blood [6] was “Not sampled as not visualised in autoradiograph”; with Rattus norvegicus [7], 0.06 ugequiv/g; in the data set on Heart, 0.37 ugequiv/g; in the data set on Rattus norvegicus [8] it was 0.48 ugequiv/g; in data set [10], 4.56 µg/mL; in [11] it was 3.61 µg/mL. Besides, the Radiolabel recovery result is on record as “Not detected assumed BLQ” with Spleen; 0.9 ugequiv/g in the data set with Adrenal gland [12]; 6.13 ugequiv/g in the data set with Liver; under 0.037 ugequiv/g with Brain; “Not detected assumed BLQ” in the data set on Blood [13]; 0.2 ugequiv/g in the data set with Rattus norvegicus [14]. Also, in the data set with Blood [9], the AUC stood at 3780 ngequiv.hr/g. The dose excreted in [15] was found to be 93%.

These data come from ChEMBL document CHEMBL3525963, “Tissue distribution and elimination of [14C]apixaban in rats” (Drug Metab Dispos, 2011).
